These results are taken from publication PMC4593394 (ACS chemical biology, 2015).

Data set [1] deals with Ub^G76VGFP in HEK293 cells. As to the kind of experiment: Ub^G76VGFP reporter level, Western blot. The format is cell-based. As to conditions: anti-GFP Western blot. For orientation: Immunoblotting shows a protein as a band on a membrane.
In data set [2] the target is p97–C209A (Homo sapiens, UniProt P55072, C209A). The data set can be described thus: ATPase assay, p97 C209A variant. In kind it is biochemical. The procedure, abridged: (§1)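 His-tagged p97 variants were expressed from pET14b in E. coli BL21(DE3) and purified on Talon resin; C522A and C209A were also run on Superose 6. Enzyme (100 nM) was in 50 mM Tris pH 7.4, 150 mM KCl, 10 mM MgCl2, 1 mM DTT. Compound (0.0004–100 μM, 12 points, DMSO) was preincubated 10 min at 21 °C. 100 μM ATP was added at 21 °C. IC50 came from % inhibition versus log concentration.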
Chain of p97–C209A (P55072 whole entry C209A): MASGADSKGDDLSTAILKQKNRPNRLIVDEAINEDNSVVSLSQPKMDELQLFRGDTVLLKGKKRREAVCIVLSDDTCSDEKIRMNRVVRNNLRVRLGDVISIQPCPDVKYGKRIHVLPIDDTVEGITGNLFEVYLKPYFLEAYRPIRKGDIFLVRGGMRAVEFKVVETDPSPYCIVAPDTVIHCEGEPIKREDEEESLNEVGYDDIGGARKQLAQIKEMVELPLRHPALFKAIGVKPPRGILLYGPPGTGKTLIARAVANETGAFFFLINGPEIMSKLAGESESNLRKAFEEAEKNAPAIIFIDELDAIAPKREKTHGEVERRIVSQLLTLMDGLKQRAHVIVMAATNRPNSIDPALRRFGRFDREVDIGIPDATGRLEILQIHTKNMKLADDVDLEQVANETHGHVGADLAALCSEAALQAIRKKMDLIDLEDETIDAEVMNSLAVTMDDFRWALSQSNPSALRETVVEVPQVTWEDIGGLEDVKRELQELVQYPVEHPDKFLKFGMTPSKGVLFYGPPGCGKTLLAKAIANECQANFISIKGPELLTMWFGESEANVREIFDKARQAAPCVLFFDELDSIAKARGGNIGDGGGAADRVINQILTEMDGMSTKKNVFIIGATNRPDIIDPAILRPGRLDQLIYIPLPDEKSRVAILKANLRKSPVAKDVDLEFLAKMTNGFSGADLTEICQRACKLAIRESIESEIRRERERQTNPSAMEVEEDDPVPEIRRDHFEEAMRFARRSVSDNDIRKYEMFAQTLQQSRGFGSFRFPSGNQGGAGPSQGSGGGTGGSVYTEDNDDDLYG

Data set [3] has as its system actin (phalloidin), vimentin, and annexin II. As to the kind of experiment: Immunofluorescence of structural proteins. The format is cell-based. As to conditions: HEK293 cells, 4 h, concentrations used in the cellular studies.
For data set [4], the target named is N-ethylmaleimide sensitive factor (NSF) (Cricetulus griseus, UniProt P18708). The data set can be described thus: NSF ATPase assay. In kind it is biochemical, Chinese hamster (Cricetulus griseus). The procedure, abridged:
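Chinese hamster NSF was expressed in E. coli Rosetta 2(DE3), purified by Talon then Superdex 200, and used at 200 nM in 50 mM Tris pH 7.4, 150 mM KCl, 10 mM MgCl2, 1 mM DTT. Compound (0.0004–100 μM in DMSO) was preincubated 10 min at 21 °C, then 100 μM ATP was added. IC50 was fitted from % inhibition on a semi-log plot.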

The test system of data set [5] is XBP1s in HEK293 cells. The data set can be described thus: Unfolded protein response: XBP1 splicing, Western blot. Particulars: anti-XBP1 Western blot. The format is cell-based. The method in brief: (§2)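 HEK293 cells were treated with compound in DMEM/10% FBS for 24 h and lysed in SDS sample buffer with sonication. Lysates were run on 4–20% gradient SDS-PAGE and transferred to nitrocellulose, blocked 1 h in 5% milk, then probed with 1:1000 anti-ubiquitin, anti-XBP1s (spliced […] band) or anti-LC3 I/II (LC3-II lowest band). Secondaries were used at 1:3000 with chemiluminescent detection; lamin A or GAPDH served as loading controls.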

The target of data set [6] is 20S proteasome (Homo sapiens, UniProt P20618+P28074). The data set can be described thus: 20S proteasome chymotrypsin-like activity. In kind it is biochemical. Particulars: 1.2 nM 20S proteasome, Suc-LLVY-AMC. The method in brief:
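Kit-supplied 20S proteasome (1.2 nM final) was preincubated with test compound (eight-point, 3-fold serial dilutions) in kit reaction buffer at 37 °C for 10 min. Then 50 μM Suc-LLVY-AMC was added, followed by 1 h at 37 °C. AMC fluorescence was read at ex 380/em 440 nm. IC50 was taken from a semi-log plot of relative fluorescence versus concentration.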

In data set [7] the target is p97–Cys0 (Homo sapiens, UniProt P55072, C105V/C174V/C184V/C209A/C415V/C522A/C535V/C572V/C691V/C695V/C69V/C77V). The data set can be described thus: ATPase assay, cysteine-less p97 variant. The format is biochemical. The method in brief:
as §1

Data set [8] concerns the target p97–C522A (Homo sapiens, UniProt P55072, C522A). The data set can be described thus: ATPase assay, p97 C522A variant. The format is biochemical. The method in brief:
as §1

Data set [9] has as its target wild-type p97 (wt-p97) (Homo sapiens, UniProt P55072). The data set can be described thus: Analysis of covalent reactivity: p97 ATPase activity after dialysis. The format is biochemical. Particulars: 1 μM compound, 1 μM p97, 2 mM ATP. The method in brief: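 His-tagged wild-type p97 (pET14b, E. coli BL21(DE3), Talon-purified; 1 μM) was incubated with 1 μM compound in Tris/KCl/MgCl2/DTT buffer pH 7.4 at 4 °C 12 h, 21 °C 6 h or 37 °C 2 h; 1% DMSO served as control. The mixture was dialysed against buffer exchanged three times at 2-h intervals.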

Data set [10] deals with total ubiquitylated proteins in HEK293 cells. As to the kind of experiment: Total ubiquitylation, Western blot. The format is cell-based. As to conditions: anti-ubiquitin antibody. The procedure, abridged:
as §2

The target of data set [11] is GroEL (Escherichia coli, UniProt P0A6F5). The data set can be described thus: biochemical. Details: species or system E. coli.
Chain of GroEL (P0A6F5 2-548): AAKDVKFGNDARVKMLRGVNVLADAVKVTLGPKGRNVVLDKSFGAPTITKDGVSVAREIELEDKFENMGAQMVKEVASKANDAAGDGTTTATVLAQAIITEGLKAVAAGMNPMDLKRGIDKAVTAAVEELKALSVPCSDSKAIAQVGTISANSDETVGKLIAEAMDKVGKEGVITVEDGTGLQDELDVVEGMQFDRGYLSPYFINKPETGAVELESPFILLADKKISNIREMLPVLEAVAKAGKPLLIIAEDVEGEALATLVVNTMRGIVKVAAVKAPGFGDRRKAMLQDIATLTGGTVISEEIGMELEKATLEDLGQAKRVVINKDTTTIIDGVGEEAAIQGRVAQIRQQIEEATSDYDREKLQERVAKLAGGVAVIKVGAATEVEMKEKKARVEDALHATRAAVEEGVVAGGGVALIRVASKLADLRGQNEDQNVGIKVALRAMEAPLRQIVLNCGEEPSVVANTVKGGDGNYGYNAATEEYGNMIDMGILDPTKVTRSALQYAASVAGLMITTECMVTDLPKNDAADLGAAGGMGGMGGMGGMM
For data set [12], the target named is ClpX (Escherichia coli, UniProt P0A6H1). The data set can be described thus: ClpX ATPase assay. The format is biochemical, bacterial.
Chain of ClpX (P0A6H1 whole entry): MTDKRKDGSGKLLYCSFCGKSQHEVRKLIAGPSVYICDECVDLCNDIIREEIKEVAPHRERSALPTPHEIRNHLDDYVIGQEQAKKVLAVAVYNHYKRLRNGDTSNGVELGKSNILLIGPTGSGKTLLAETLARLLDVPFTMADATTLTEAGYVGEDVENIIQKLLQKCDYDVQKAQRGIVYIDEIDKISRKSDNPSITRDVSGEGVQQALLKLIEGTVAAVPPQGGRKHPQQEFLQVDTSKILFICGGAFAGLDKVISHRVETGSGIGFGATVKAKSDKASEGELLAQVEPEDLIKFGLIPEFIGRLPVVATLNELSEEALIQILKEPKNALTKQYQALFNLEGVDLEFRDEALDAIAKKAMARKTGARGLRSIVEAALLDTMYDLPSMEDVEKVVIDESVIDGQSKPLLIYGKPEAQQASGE
Data set [13] concerns the target wt p97 (Homo sapiens, UniProt P55072). The data set can be described thus: p97 ATPase assay. The format is biochemical. The method in brief: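 Test compound in DMSO (0.0004–100 μM) preincubated 10 min at 21 °C, then 100 μM ATP added at 21 °C. IC50 fitted from % inhibition versus log concentration. Screen: 100 μM pure compounds, EDTA positive control.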
The nature of data set [14]: in vitro. As to conditions: human.
Data set [15] in a line: in vitro. Particulars: human. The source holds these as a separate data set.
Data set [16] in a line: in vitro. Particulars: human. This is another data set of the same source.
Data set [17] can be described thus: in vitro. As to conditions: human. The source holds these as a separate data set.
The nature of data set [18]: in vitro. As to conditions: human. The source holds these as a separate data set.
Data set [19] is described as follows: in vitro. As to conditions: human. The source holds these as a separate data set.

The structures appear in SMILES notation.

Chain of wt p97 (P55072 whole entry): as the sequence (P55072 whole entry C209A) above, with A209C counted along it
Chain of N-ethylmaleimide sensitive factor (NSF) (P18708 whole entry): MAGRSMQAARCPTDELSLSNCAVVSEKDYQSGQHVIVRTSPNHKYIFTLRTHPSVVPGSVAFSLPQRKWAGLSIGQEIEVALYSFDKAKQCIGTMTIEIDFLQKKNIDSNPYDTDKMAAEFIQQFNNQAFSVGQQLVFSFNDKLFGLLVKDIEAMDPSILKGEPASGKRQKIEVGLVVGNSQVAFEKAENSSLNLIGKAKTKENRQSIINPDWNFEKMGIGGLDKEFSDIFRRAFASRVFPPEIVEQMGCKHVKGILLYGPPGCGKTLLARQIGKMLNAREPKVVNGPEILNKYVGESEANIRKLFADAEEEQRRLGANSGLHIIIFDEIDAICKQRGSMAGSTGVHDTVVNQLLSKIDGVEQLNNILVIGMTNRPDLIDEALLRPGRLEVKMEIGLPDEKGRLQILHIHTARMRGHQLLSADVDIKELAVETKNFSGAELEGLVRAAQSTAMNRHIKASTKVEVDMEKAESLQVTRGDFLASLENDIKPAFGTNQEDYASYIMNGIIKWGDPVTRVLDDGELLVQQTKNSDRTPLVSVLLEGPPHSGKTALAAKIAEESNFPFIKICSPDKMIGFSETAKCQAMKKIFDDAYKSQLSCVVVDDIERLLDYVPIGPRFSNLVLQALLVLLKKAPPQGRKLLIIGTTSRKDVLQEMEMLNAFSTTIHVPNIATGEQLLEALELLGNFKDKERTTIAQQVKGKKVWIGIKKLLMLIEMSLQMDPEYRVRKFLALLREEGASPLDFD
Chain of p97–C522A (P55072 whole entry C522A): as the sequence (P55072 whole entry C209A) above, with A209C, C522A counted along it
Chain of p97–Cys0 (P55072 whole entry C69V/C77V/C105V/C174V/C184V/C209A/C415V/C522A/C535V/C572V/C691V/C695V): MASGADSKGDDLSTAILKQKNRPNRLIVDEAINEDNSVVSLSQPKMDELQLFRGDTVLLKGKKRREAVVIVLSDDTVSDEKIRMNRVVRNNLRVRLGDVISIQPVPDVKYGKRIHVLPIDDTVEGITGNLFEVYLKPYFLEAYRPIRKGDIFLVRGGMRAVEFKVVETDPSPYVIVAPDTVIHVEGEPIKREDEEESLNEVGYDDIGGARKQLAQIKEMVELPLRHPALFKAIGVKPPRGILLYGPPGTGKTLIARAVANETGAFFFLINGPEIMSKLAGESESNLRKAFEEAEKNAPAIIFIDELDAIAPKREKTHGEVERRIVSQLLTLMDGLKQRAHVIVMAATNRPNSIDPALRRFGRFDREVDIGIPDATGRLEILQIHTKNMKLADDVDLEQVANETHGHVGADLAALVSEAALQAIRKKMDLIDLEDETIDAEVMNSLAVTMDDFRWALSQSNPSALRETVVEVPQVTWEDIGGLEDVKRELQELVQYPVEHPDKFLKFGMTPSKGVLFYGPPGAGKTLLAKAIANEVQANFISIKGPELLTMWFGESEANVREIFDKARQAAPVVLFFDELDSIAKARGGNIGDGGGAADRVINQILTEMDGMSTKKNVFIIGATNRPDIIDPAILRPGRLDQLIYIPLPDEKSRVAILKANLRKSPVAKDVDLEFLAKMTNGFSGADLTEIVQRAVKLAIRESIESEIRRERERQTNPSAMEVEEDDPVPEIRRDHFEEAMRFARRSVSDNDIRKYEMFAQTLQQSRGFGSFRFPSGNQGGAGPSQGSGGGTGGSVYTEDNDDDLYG
Chain of wild-type p97 (wt-p97) (P55072 whole entry): as the sequence (P55072 whole entry C209A) above, with A209C counted along it

Regarding `CC1=C(CO)C(=O)O[C@@H]([C@@H](C)[C@H]2CC[C@H]3[C@@H]4C[C@H]5O[C@]56[C@@H](O)C=CC(=O)[C@]6(C)[C@H]4CC[C@]23C)C1` [Compound 1, withaferin A], the “level of Ub^G76VGFP reporter” value in data set [1] is on record as “dose-dependent, higher levels of reporter”. Also, the IC50 (commonly the concentration that inhibits the measured activity by half) was 24.9 ± 1.91 µM in data set [2]; greater than 200 µM in [4]; greater than 200 µM in data set [7]; greater than 200 µM in [8]; greater than 200 µM in [11]; greater than 200 µM in data set [12]. In data set [13], this molecule gave an IC50 of 44 ± 0.21 µM. The “effects on structural proteins” value in data set [3] is “did not see effects”. In data set [5], the “increase in XBP1s” value is listed as “did show an increase”. Further, the “inhibition of the 20S proteasome” value in [6] is “inhibit”. In addition, in data set [9], the “inhibition of p97 ATPase remaining after extensive dialysis” value was “slight inhibition remained”. Moreover, the total ubiquitylation entry in data set [10] is reported as “increased”. In addition, in data set [13] (100 μM for pure compounds, 384-well plate), the “inhibition of p97 in initial screen” value is listed as “moderate inhibition”. Also, the “effect of ATP concentration on the IC50 value” in [13] (varied ATP concentration) is “distinct shift in the IC50 value”.
With `CC1=C(CO)C(=O)O[C@@H]([C@@H](C)[C@H]2CC[C@H]3[C@@H]4C[C@H]5O[C@]56[C@@H](O)[C@@H](O)CC(=O)[C@]6(C)[C@H]4CC[C@]23C)C1` [Compound 14, viscosalactone B], the half-maximal inhibitory concentration (IC50) in data set [2], in data set [4], in data set [7], in data set [8], in data set [11] and in data set [12] was greater than 200 µM in each case. Further, the IC50 in [13] is greater than 200 µM. Also, the IC50 at 48 h in data set [14], in data set [15], in data set [16], in data set [17], in data set [18] and in data set [19] was greater than 100 µM throughout.
